Reference: ChEMBL document CHEMBL2016487, “Pyrazolopyrimidines as dual Akt/p70S6K inhibitors” (Bioorg Med Chem Lett, 2012)
Values belong to the molecule of their own block, whether it stands above or below them.

What was measured:
[1] = Half life in dog at 3 mg/kg, po; type: ADME, organism-based, Canis lupus familiaris; parameters: dose 3 mg/kg, route oral; details: in vivo
[2] = Volume of distribution in dog at 3 mg/kg; type: ADME, organism-based, Canis lupus familiaris; parameters: dose 3 mg/kg; details: in vivo
PC-3 [3] = experiment: Inhibition of PRAS40 phosphorylation in human PC3 cells xenografted model at 100 mg/kg bid; type: functional
Summary of the method: (§1)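 PC-3 prostate carcinoma model; compound given at 100 mg/kg bid, five doses in total before phospho-S6, phospho-GSK3β and phospho-PRAS40 levels were measured.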

A549 [4] = experiment: Anticancer activity against human A549 cell xenografted model at 50 mg/kg, po qd for 2 days every 4 days; type: functional; details: read-out: TGI
[5] = Cmax in rat at 2.5 mg/kg, iv; type: ADME, organism-based; parameters: dose 2.5 mg/kg, route intravenous; details: in vivo
[6] = Half life in rat at 2.5 mg/kg, iv; type: ADME, organism-based; parameters: dose 2.5 mg/kg, route intravenous; details: in vivo
[7] = molecular target: T1, Ribosomal protein S6 kinase beta-1 (Homo sapiens, UniProt P23443); experiment: Inhibition of p70S6K after 3 hrs by luciferase based chemiluminescence assay
Rattus norvegicus [8] = experiment: Dose normalized AUC in rat at 2.5 mg/kg, po; type: ADME, organism-based; parameters: dose 2.5 mg/kg, route oral; details: in vivo
[9] = Plasma concentration in mouse at 100 mg/kg after 4 hrs; type: ADME, organism-based; parameters: dose 100 mg/kg
Summary of the method: (§2)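 Mouse plasma levels measured 1 and 4 h after a 100 mg/kg dose.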

[10] = Half life in rat at 2.5 mg/kg, po; type: ADME, organism-based; parameters: dose 2.5 mg/kg, route oral; details: in vivo
[11] = Volume of distribution in rat at 2.5 mg/kg; type: ADME, organism-based; parameters: dose 2.5 mg/kg; details: in vivo
[12] = Oral bioavailability in monkey at 3 mg/kg; type: ADME, organism-based, Macaca mulatta; details: rhesus monkey, in vivo
[13] = Clearance in monkey at 3 mg/kg; type: ADME, organism-based, Macaca mulatta; parameters: dose 3 mg/kg; details: rhesus monkey, in vivo
[14] = Half life in monkey at 3 mg/kg, po; type: ADME, organism-based, Macaca mulatta; parameters: dose 3 mg/kg, route oral; details: rhesus monkey, in vivo
[15] = molecular target: T2, RAC-alpha serine/threonine-protein kinase (Homo sapiens, UniProt P31749); experiment: Inhibition of AKT1 after 3 hrs by luciferase based chemiluminescence assay
[16] = Volume of distribution in monkey at 3 mg/kg; type: ADME, organism-based, Macaca mulatta; parameters: dose 3 mg/kg; details: rhesus monkey, in vivo
PC-3 [17] = experiment: Anticancer activity against human PC3 prostate tumor cell xenografted model at 50 mg/kg, po qd for 15 days; type: functional; details: PC-3, 360 h, read-out: TGI
Summary of the method: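 PC-3 xenograft efficacy study; oral dosing at 50 mg/kg qd for 15 days, tumor growth inhibition determined.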

A549 [18] = experiment: Anticancer activity against human A549 cell xenografted model at 100 mg/kg, po qd for 2 days every 4 days; type: functional; details: read-out: TGI
Summary of the method: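 A549 xenograft; oral dosing at 50 mg/kg qd, or 100 mg/kg qd for two days every 4 days; tumor growth inhibition determined.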

[19] = Cmax in monkey at 3 mg/kg, iv; type: ADME, organism-based, Macaca mulatta; parameters: dose 3 mg/kg, route intravenous; details: rhesus monkey, in vivo
[20] = Cmax in monkey at 3 mg/kg, po; type: ADME, organism-based, Macaca mulatta; parameters: dose 3 mg/kg, route oral; details: rhesus monkey, in vivo
[21] = Cmax in dog at 3 mg/kg, iv; type: ADME, organism-based, Canis lupus familiaris; parameters: dose 3 mg/kg, route intravenous; details: in vivo
[22] = Oral bioavailability in rat at 2.5 mg/kg; type: ADME, organism-based; details: in vivo
[23] = Half life in monkey at 3 mg/kg, iv; type: ADME, organism-based, Macaca mulatta; parameters: dose 3 mg/kg, route intravenous; details: rhesus monkey, in vivo
[24] = Clearance in dog at 3 mg/kg; type: ADME, organism-based, Canis lupus familiaris; parameters: dose 3 mg/kg; details: in vivo
PC-3 [25] = experiment: Inhibition of GSK3beta phosphorylation in human PC3 cells xenografted model at 100 mg/kg bid; type: functional; summary of the method: as §1
Rhesus monkey [26] = experiment: Dose normalized AUC in monkey at 3 mg/kg, po; type: ADME, organism-based, Macaca mulatta; parameters: dose 3 mg/kg, route oral; details: in vivo
[27] = Half life in dog at 3 mg/kg, iv; type: ADME, organism-based, Canis lupus familiaris; parameters: dose 3 mg/kg, route intravenous; details: in vivo
[28] = molecular target: T2, RAC-alpha serine/threonine-protein kinase; experiment: Inhibition of AKT1-mediated GSK3beta phosphorylation in human PC3 cells after 3 hrs by chemiluminescence assay; type: cell-based, PC-3
Summary of the method: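 PC-3 cells seeded at 7.5 × 10³ cells/well, grown 24 h, then serum-starved 24 h. Compound treatment 3 h in triplicate (0.2% DMSO final), followed by 100 ng/ml IGF1 for 30 min. Fixed and processed as a cell ELISA using anti-phospho-GSK3β (S9) and anti-total-GSK3β antibodies, chemiluminescent read-out.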

Rhesus monkey [29] = experiment: Dose normalized AUC in monkey at 3 mg/kg, iv; type: ADME, organism-based, Macaca mulatta; parameters: dose 3 mg/kg, route intravenous; details: in vivo
[30] = molecular target: T1, Ribosomal protein S6 kinase beta-1; experiment: Inhibition of p70S6K-mediated ribosomal protein S6 phosphorylation in human PC3 cells after 3 hrs by chemiluminescence assay; type: cell-based, PC-3
Summary of the method: (§3)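 A549 or PC-3 cells seeded at 7.5 × 10³ cells/well in DMEM with heat-inactivated 10% FBS, 1% penicillin–streptomycin, 1% non-essential amino acids, grown 48 h at 37 °C, 5% CO₂. Treated 3 h with compound at 1.2–300 nM, triplicate, 0.2% DMSO final. Fixed in 4% formaldehyde, blocked, probed with anti-phospho-S6 (Ser240/244) and anti-total-S6 overnight at 4 °C, chemiluminescent read-out.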

Canis familiaris [31] = experiment: Dose normalized AUC in dog at 3 mg/kg, iv; type: ADME, organism-based, Canis lupus familiaris; parameters: dose 3 mg/kg, route intravenous; details: in vivo
[32] = Cmax in dog at 3 mg/kg, po; type: ADME, organism-based, Canis lupus familiaris; parameters: dose 3 mg/kg, route oral; details: in vivo
Canis familiaris [33] = experiment: Dose normalized AUC in dog at 3 mg/kg, po; type: ADME, organism-based, Canis lupus familiaris; parameters: dose 3 mg/kg, route oral; details: in vivo
[34] = Plasma concentration in mouse at 100 mg/kg after 1 hr; type: ADME, organism-based; parameters: dose 100 mg/kg; summary of the method: as §2
[35] = Oral bioavailability in dog at 3 mg/kg; type: ADME, organism-based, Canis lupus familiaris; details: in vivo
Rattus norvegicus [36] = experiment: Dose normalized AUC in rat at 2.5 mg/kg, iv; type: ADME, organism-based; parameters: dose 2.5 mg/kg, route intravenous; details: in vivo
PC-3 [37] = experiment: Inhibition of ribosomal protein S6 phosphorylation in human PC3 cells xenografted model at 100 mg/kg bid; type: functional; summary of the method: as §1
[38] = molecular target: T1, Ribosomal protein S6 kinase beta-1; experiment: Inhibition of p70S6K-mediated ribosomal protein S6 phosphorylation in human A549 cells after 3 hrs by chemiluminescence assay; type: cell-based; summary of the method: as §3
[39] = Clearance in rat at 2.5 mg/kg; type: ADME, organism-based; parameters: dose 2.5 mg/kg; details: in vivo
[40] = Cmax in rat at 2.5 mg/kg, po; type: ADME, organism-based; parameters: dose 2.5 mg/kg, route oral; details: in vivo
PC-3 [41] = experiment: Anticancer activity against human PC3 prostate tumor cell xenografted model at 100 mg/kg, po qd for 15 days; type: functional; details: PC-3, 360 h, read-out: TGI
[42] = Drug metabolism in mouse liver microsomes at 15 uM after 30 mins; type: ADME, Microsome; details: read-out: Drug metabolism
Summary of the method: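 Mouse liver microsomes at 0.5 mg/mL, incubated 30 min with compound at 15 µM; value reported as % conversion.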

[43] = Cmax in rat at 5 mg/kg, iv; type: ADME, organism-based; parameters: dose 5 mg/kg, route intravenous; details: in vivo
[44] = Half life in rat at 5 mg/kg, iv; type: ADME, organism-based; parameters: dose 5 mg/kg, route intravenous; details: in vivo
[45] = Volume of distribution in rat at 5 mg/kg; type: ADME, organism-based; parameters: dose 5 mg/kg; details: in vivo
[46] = Oral bioavailability in rat at 5 mg/kg; type: ADME, organism-based; details: in vivo
[47] = Half life in rat at 5 mg/kg, po; type: ADME, organism-based; parameters: dose 5 mg/kg, route oral; details: in vivo
Rattus norvegicus [48] = experiment: Dose normalized AUC in rat at 5 mg/kg, iv; type: ADME, organism-based; parameters: dose 5 mg/kg, route intravenous; details: in vivo
[49] = Clearance in rat at 5 mg/kg; type: ADME, organism-based; parameters: dose 5 mg/kg; details: in vivo
[50] = Cmax in rat at 5 mg/kg, po; type: ADME, organism-based; parameters: dose 5 mg/kg, route oral; details: in vivo
Rattus norvegicus [51] = experiment: Dose normalized AUC in rat at 5 mg/kg, po; type: ADME, organism-based; parameters: dose 5 mg/kg, route oral; details: in vivo

T2 sequence (P31749 whole entry): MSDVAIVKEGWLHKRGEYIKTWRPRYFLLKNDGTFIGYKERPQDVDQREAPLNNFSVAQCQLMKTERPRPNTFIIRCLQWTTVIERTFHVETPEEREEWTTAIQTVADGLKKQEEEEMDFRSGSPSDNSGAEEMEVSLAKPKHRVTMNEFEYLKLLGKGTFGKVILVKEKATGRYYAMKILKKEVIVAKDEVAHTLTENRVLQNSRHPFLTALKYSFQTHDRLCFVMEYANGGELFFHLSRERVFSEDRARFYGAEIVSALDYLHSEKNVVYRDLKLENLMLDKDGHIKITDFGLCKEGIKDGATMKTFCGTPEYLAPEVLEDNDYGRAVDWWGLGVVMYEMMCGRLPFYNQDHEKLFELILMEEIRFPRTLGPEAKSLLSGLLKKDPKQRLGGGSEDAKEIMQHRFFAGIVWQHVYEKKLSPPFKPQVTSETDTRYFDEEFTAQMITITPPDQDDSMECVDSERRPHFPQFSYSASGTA
T1 sequence (P23443 whole entry): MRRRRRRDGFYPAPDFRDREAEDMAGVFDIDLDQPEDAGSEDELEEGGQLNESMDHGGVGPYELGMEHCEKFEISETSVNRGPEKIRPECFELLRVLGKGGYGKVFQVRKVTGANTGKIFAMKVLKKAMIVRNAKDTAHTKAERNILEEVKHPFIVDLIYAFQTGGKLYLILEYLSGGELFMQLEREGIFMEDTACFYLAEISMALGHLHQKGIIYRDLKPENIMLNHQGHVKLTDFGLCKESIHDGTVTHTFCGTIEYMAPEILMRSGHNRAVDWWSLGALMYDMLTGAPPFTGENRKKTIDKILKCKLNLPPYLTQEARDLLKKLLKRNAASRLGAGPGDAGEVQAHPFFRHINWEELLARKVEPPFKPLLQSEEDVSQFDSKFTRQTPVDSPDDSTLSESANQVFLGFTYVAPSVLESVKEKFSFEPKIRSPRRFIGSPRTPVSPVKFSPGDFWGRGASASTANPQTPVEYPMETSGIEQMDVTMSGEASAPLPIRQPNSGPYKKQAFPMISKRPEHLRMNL

Structure (SMILES): Cc1c(NCCN2CCCC2)cc(C(=O)CCC(F)(F)F)cc1N1CCN(c2ncnc3[nH]nc(Br)c23)CC1 [XL-418]
half-life [1]: 10.4 h
Vd [2]: 17 L/kg
inhibition in vivo at 100 mg/kg (PC-3 [3]): 76%
inhibition in vivo at 50 mg/kg (A549 [4]): 71%
Cmax [5]: 330 nM
half-life [6]: 3.5 h
IC50 [7]: 2 nM
AUC/dose (Rattus norvegicus [8]): 0.17 µM·kg·h/mg
concentration at 4 h [9]: 3100 nM
half-life [10]: 7.9 h
Vd [11]: 12.9 L/kg
bioavailability [12]: 77%
clearance [13]: 20.5 mL/min/kg
half-life [14]: 6.4 h
IC50 [15]: 1 nM
Vd [16]: 6.9 L/kg
inhibition in vivo at 50 mg/kg (PC-3 [17]): 52%
inhibition in vivo at 100 mg/kg (A549 [18]): 96%
Cmax [19]: 580 nM
Cmax [20]: 400 nM
Cmax [21]: 210 nM
bioavailability [22]: 35%
half-life [23]: 6.1 h
clearance [24]: 26 mL/min/kg
inhibition in vivo at 100 mg/kg (PC-3 [25]): 46%
AUC/dose (Rhesus monkey [26]): 0.94 µM·kg·h/mg
half-life [27]: 7.5 h
IC50 [28]: 194 nM
AUC/dose (Rhesus monkey [29]): 1.22 µM·kg·h/mg
IC50 [30]: 55 nM
AUC/dose (Canis familiaris [31]): 0.95 µM·kg·h/mg
Cmax [32]: 100 nM
AUC/dose (Canis familiaris [33]): 0.54 µM·kg·h/mg
concentration at 1 h [34]: 1600 nM
bioavailability [35]: 58%
AUC/dose (Rattus norvegicus [36]): 0.64 µM·kg·h/mg
inhibition in vivo at 100 mg/kg (PC-3 [37]): 90%
IC50 [38]: 30 nM
clearance [39]: 45.4 mL/min/kg
Cmax [40]: 40 nM

Structure (SMILES): Cc1c(NCCN2CCCC2)cc(OCC(C)C)cc1N1CCN(c2ncnc3[nH]nc(Br)c23)CC1
Cmax [43]: 1150 nM
IC50 [7]: 1 nM
half-life [44]: 2.5 h
concentration at 4 h [9]: 1300 nM
Vd [45]: 14.7 L/kg
bioavailability [46]: 13%
IC50 [15]: 9 nM
half-life [47]: 1.7 h
AUC/dose (Rattus norvegicus [48]): 0.35 µM·kg·h/mg
clearance [49]: 79.5 mL/min/kg
Cmax [50]: 70 nM
IC50 [28]: 700 nM
AUC/dose (Rattus norvegicus [51]): 0.05 µM·kg·h/mg
IC50 [30]: 214 nM
concentration at 1 h [34]: 1200 nM
IC50 [38]: 37 nM

Structure (SMILES): Cc1c(NCCN2CCCC2)cc(C(=O)Nc2ccccc2)cc1N1CCN(c2ncnc3[nH]nc(Br)c23)CC1
IC50 [7]: 1 nM
IC50 [15]: 13 nM
IC50 [28]: 7810 nM
IC50 [30]: 190 nM
IC50 [38]: 14 nM

Structure (SMILES): Cc1c(NCCN2CCCC2)cc(CCC(C)(C)C)cc1N1CCN(c2ncnc3[nH]nc(Br)c23)CC1
IC50 [7]: 2 nM
IC50 [15]: 7 nM
IC50 [28]: 1980 nM
IC50 [30]: 203 nM
IC50 [38]: 116 nM

More lines, main results first:

IC50 [7]: 2 nM
IC50 [28]: 9030 nM
IC50 [30]: 211 nM
metabolised at 0.5 h, 15 µM [42]: 29%
IC50 [38]: 45 nM
Structure (SMILES): CCc1n[nH]c2ncnc(N3CCN(c4cc(Cl)cc(NCCN(C)C)c4C)CC3)c12
inhibition in vivo at 100 mg/kg (PC-3 [41]): 49%

IC50 [7]: 2 nM
IC50 [28]: 4280 nM
IC50 [30]: 141 nM
metabolised at 0.5 h, 15 µM [42]: 50%
IC50 [38]: 43 nM
Structure (SMILES): Cc1c(NCCN(C)C)cc(Cl)cc1N1CCN(c2ncnc3[nH]nc(Br)c23)CC1
